Activity calls are given as the source filed them.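 How the source made its calls: active means peak inhibition of the KCNK3 potassium channel above 30% at some tested dose, plus a fitted dose response curve; inactive means no inhibition at any dose, or no curve could be fitted.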

The target of the assay is Potassium channel subfamily K member 3 (Rattus norvegicus) (UniProt O54912). In words: KCNK3 channel inhibition in expressing cells, SAR follow-up, selectivity assay for KCNK9 inhibitor project, cell-based, FluxOR thallium flux, CRC set 1 (AID 588776). The conditions noted are these: FluxOR thallium flux fluorescence; for flux ratio, lower = inhibition: at 30 µM (top of the series). An outline of the steps:
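Material: Tetracycline-induced KCNK3-expressing CHO cells | Schedule: 90 min dye load, 20 min compound, room temperature | Measured by: Kinetic fluorescence of FluxOR thallium-sensitive dye after stimulus addition | Measure: Baseline-normalized fluorescence change, IC50 and Hill fit | Repeats: Duplicate or more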

Potassium channel subfamily K member 3 (Rattus norvegicus), sequence (O54912 whole entry, looked up): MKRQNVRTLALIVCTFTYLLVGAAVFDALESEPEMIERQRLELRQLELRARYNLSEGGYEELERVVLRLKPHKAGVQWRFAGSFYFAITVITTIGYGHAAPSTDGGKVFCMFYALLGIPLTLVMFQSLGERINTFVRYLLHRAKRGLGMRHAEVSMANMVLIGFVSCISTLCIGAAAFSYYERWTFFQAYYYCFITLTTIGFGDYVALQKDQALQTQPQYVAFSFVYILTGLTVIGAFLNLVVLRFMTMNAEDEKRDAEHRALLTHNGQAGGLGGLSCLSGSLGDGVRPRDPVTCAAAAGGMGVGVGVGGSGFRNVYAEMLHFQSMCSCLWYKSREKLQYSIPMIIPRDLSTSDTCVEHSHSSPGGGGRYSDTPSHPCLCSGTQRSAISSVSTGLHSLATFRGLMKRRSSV

In general, IC50 refers to the concentration needed to halve the response being measured. In the case of `CC(C1CC2CCC1C2)n1c(SCC(=O)c2ccc(Cl)c(Cl)c2)nnc1-c1ccco1` (stereo not drawn), the IC50 is 7.94 µM.

Turning to `COc1cccc(C(=O)CSc2nnc(-c3ccco3)n2C(C)C2CC3CCC2C3)c1` (stereo not drawn), the IC50 was 14.7 µM.

In the case of `C[C@@H](C1CCCCC1)n1c(-c2ccco2)n[nH]c1=S`, the IC50 is more than 30 µM.

Turning to `CC(CC1CC2CCC1C2)n1c(-c2ccco2)n[nH]c1=S` (stereo not drawn), the IC50 is 15.8 µM.

On to `CC(CCC1CCCC1)n1c(-c2ccco2)n[nH]c1=S` (stereo not drawn), for which the IC50 was 2.36 µM.

In the case of `CC(C1C2CCC1CC2)n1c(-c2ccco2)n[nH]c1=S` (stereo not drawn), the “flux ratio, lower = inhibition” value is “inactive”.

Take `CC(C1CC2CCC1C2)n1c(SCC(=O)c2ccc3c(c2)OCO3)nnc1-c1ccco1` (stereo not drawn): the IC50 is 4.87 µM.

As to `CC(C1CC2CCC1C2)n1c(-c2ccc(N(C)C)cc2)n[nH]c1=S` (stereo not drawn), the “flux ratio, lower = inhibition” value was “inactive”.

For `CC(C1CC2CCC1C2)n1c(-c2cccc(N(C)C)c2)n[nH]c1=S` (stereo not drawn), the “flux ratio, lower = inhibition” value was “inactive”.

As to `CC(C1CC2CCC1C2)n1c(SCC(=O)c2ccccc2)nnc1-c1ccco1` (stereo not drawn), the IC50 was 1.22 µM.

With `C[C@H](C1CCCCC1)n1c(-c2ccco2)n[nH]c1=S`, the “flux ratio, lower = inhibition” value was “inactive”.

As for `CC(C1CC2CCC1C2)n1c(-c2ccncc2)n[nH]c1=S` (stereo not drawn), the “flux ratio, lower = inhibition” value is “inactive”.

Take `COc1ccc(CCSc2nnc(-c3ccco3)n2C(C)C2CC3CCC2C3)cc1OC` (stereo not drawn): the IC50 was 15.5 µM.
